Results on 16 compounds are retold here after ChEMBL document CHEMBL1212881, “Design, synthesis, and structure-affinity relationships of regioisomeric N-benzyl alkyl ether piperazine derivatives as sigma-1 receptor ligands” (J Med Chem, 2010).

Data set [1] can be described thus: Displacement of [3H]DTG from sigma2 receptor in rat PC12 cells. As to conditions: pc-12; call rule not given here. For orientation: In a radioligand displacement assay an active substance lowers the binding of a labelled ligand.
For data set [2], the target named is 5-hydroxytryptamine receptor 2B (Homo sapiens, UniProt P41595). The experiment in a line: Binding affinity to 5HT2B. The gist of the method:
(§1)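 Ki values come from radioligand binding run by the NIMH Psychoactive Drug Screening Program (PDSP) under its standard conditions. Values are means ± SEM from triplicate assays.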

For a further data set, the species on record is Rattus norvegicus. Description: Selectivity ratio of Ki for rat sigma2 receptor to Ki rat sigma1 receptor. The gist of the method:
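The ratio is Ki(σ2) divided by Ki(σ1). σ1 Ki came from [³H](+)-pentazocine displacement in rat brain homogenate. σ2 Ki came from [³H]DTG displacement in PC12 cell preparation, a cell line that overexpresses σ2. Both Ki values are triplicate means; ratios above 1 mean σ1-selective.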

In data set [3] the target is T1, 5-hydroxytryptamine receptor 1A (Homo sapiens, UniProt P08908).
T1 sequence (P08908 whole entry): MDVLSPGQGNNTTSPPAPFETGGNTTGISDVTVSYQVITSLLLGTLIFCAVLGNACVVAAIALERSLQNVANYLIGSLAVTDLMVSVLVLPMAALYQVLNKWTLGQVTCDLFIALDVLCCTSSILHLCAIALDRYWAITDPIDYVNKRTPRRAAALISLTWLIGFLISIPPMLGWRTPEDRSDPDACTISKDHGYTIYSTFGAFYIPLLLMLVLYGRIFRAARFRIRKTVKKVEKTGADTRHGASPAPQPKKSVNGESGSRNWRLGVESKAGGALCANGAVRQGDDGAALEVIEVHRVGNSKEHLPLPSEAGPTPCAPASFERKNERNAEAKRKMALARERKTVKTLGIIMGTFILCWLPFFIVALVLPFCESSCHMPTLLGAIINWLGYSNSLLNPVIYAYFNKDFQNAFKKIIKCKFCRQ
The experiment in a line: Binding affinity to 5HT1A. An outline of the steps: as §1

In data set [4] the target is Sigma non-opioid intracellular receptor 1 (Rattus norvegicus, UniProt Q9R0C9). Description: Displacement of [3H]pentazocine from sigma1 receptor in rat brain homogenate. The format is tissue-based. The gist of the method:
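σ1 affinity was measured by competitive displacement of [³H](+)-pentazocine from rat brain homogenate, using a competitive modification of the Kovacs and Larson protocol. Ki is reported as mean ± SEM from triplicate assays.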

Another data set deals with D(2) dopamine receptor (Homo sapiens, UniProt P14416). The experiment in a line: Binding affinity to dopamine D2. The gist of the method: as §1
Data set [5] can be described thus: Drug uptake in baboon frontal cortex at 100 MBq, iv. As to conditions: papio hamadryas, in vivo. In kind it is ADME, organism-based. An outline of the steps: (§2)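 Anaesthetized Papio hamadryas baboon; radiotracer given iv at 100 MBq in 3 mL saline, specific activity 73 GBq/μmol. Dynamic brain PET started just before injection and ran 60 min. Voxel values were decay-corrected to injection time and converted to % injected dose/mL. Regional time-activity curves came from coregistered regions of interest.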

Data set [6] can be described thus: Drug uptake in baboon brain at 100 MBq, iv in presence of haloperidol. As to conditions: papio hamadryas, in vivo. The format is ADME, organism-based. The gist of the method: (§3)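 Anaesthetized Papio hamadryas baboon; radiotracer given iv at 100 MBq in 3 mL saline, specific activity 73 GBq/μmol. Haloperidol (1 mg/kg) given iv 5 min before the tracer. Dynamic PET over 60 min, then whole-body acquisition for 2 min at each of six bed positions. Uptake expressed as decay-corrected % injected dose/mL.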

The nature of data set [7]: Drug uptake in baboon striatum at 100 MBq, iv. The format is ADME, organism-based. As to conditions: papio hamadryas, in vivo. The gist of the method:
as §2

Data set [8] is described as follows: Drug uptake in baboon kidney at 100 MBq, iv in presence of haloperidol. The format is ADME, organism-based. As to conditions: papio hamadryas, in vivo. An outline of the steps:
as §3

Data set [9] is described as follows: Drug uptake in baboon liver at 100 MBq, iv in presence of haloperidol. The format is ADME, organism-based. Particulars: papio hamadryas, in vivo. An outline of the steps: as §3
Data set [10] is described as follows: Drug uptake in baboon bladder at 100 MBq, iv in presence of haloperidol. In kind it is ADME, organism-based, Urinary bladder. Particulars: papio hamadryas, in vivo. The gist of the method:
as §3

The nature of data set [11]: Drug uptake in baboon cingulate cortex at 100 MBq, iv. The format is ADME. Particulars: papio hamadryas, in vivo. An outline of the steps: as §2
Data set [12] in a line: Lipophilicity, log D of the compound. The format is physicochemical. As to conditions: HPLC retention time. An outline of the steps: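 Log D estimated by HPLC retention time on a C-18 column. Mobile phase methanol/0.05 M potassium phosphate buffer (65:35 v/v, pH 7.47) at 0.3 mL/min, UV 254 nm. Calibrated against standards of known log D (aniline, benzene, toluene, cumene, triphenylamine, hexachlorobenzene) using an exponential fit. Injections in triplicate and averaged.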

SMILES strings stand for the structures.

D(2) dopamine receptor, sequence (P14416 whole entry): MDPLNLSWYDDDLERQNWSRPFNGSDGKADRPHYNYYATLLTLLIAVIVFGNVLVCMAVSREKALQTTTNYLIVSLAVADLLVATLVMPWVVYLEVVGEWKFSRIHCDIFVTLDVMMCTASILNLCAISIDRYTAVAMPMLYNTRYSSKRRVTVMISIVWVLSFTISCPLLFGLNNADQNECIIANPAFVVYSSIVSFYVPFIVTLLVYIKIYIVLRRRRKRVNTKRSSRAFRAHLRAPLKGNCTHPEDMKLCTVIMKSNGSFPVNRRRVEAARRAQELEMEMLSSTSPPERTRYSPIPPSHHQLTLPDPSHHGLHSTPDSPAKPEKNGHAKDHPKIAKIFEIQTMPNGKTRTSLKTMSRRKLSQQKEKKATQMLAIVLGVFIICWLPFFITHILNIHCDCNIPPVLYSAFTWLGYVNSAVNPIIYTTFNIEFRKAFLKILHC
Sigma non-opioid intracellular receptor 1, sequence (Q9R0C9 whole entry): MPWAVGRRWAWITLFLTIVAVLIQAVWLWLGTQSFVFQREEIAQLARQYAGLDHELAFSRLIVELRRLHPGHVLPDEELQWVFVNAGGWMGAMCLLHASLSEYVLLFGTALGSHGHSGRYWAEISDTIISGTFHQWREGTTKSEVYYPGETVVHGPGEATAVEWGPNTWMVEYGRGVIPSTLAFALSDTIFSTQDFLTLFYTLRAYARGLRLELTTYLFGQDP
5-hydroxytryptamine receptor 2B, sequence (P41595 whole entry): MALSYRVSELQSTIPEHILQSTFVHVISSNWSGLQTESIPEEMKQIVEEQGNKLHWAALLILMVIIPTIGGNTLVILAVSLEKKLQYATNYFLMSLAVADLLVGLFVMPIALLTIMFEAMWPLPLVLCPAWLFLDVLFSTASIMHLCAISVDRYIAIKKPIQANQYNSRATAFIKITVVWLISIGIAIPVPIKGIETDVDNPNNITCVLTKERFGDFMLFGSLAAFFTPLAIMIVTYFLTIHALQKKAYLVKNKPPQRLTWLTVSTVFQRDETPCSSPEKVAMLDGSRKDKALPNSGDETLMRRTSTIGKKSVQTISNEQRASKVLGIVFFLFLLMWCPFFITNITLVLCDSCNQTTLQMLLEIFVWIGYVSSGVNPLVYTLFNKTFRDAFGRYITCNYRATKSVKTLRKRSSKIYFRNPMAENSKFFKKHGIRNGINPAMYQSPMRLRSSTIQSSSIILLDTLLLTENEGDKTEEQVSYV

The term Ki denotes the equilibrium dissociation constant of an inhibitor or competing ligand from its target. Lower therefore signals a stronger hold on the target. Regarding `c1ccc(CN2CCN(Cc3cc4ccccc4o3)CC2)cc1`, the Ki in data set [1] is 240 nM; in [2], 497 nM; in data set [3], 833 nM; in data set [4], 5.2 nM; on D(2) dopamine receptor, greater than 10000 nM. Further, the Ratio Ki in the data set filed under Rattus norvegicus came to 46.

With `CCCOc1cccc(CN2CCN(Cc3cc4ccccc4o3)CC2)c1`, the inhibition constant (Ki) in data set [1] was determined as 1920 nM; in data set [2] it was 259 nM; in [3] it was 774 nM; in [4] it was 177 nM; on D(2) dopamine receptor it was 2980 nM. The Ratio Ki in the data set filed under Rattus norvegicus worked out at 11.

Turning to `FCCCOc1cccc(CN2CCN(Cc3cc4ccccc4o3)CC2)c1`, the inhibitory constant (Ki) is 2370 nM in data set [1]; 188 nM in data set [2]; 599 nM in data set [3]; 232 nM in [4]; 2920 nM on D(2) dopamine receptor. In addition, in the data set filed under Rattus norvegicus, the Ratio Ki stood at 10.

As for `FCCCOc1ccc(CN2CCN(Cc3cc4ccccc4o3)CC2)cc1`, the inhibition constant (Ki) in [1] is 752 nM; in [2], 232 nM; in data set [3] it was 3300 nM; in data set [4], 14.7 nM; at D(2) dopamine receptor, greater than 10000 nM. Further, the Ratio Ki in the data set filed under Rattus norvegicus turned out to be 51.

With `CCCOc1ccc(CN2CCN(Cc3cc4ccccc4o3)CC2)cc1`, the Ki is 2400 nM in data set [1]; 655 nM in data set [2]; 4720 nM in data set [3]; 53.8 nM in data set [4]; greater than 10000 nM on D(2) dopamine receptor. In addition, the Ratio Ki in the data set listed under Rattus norvegicus is 45.

For the compound `CCCOc1ccccc1CN1CCN(Cc2cc3ccccc3o2)CC1`, the Ki in data set [1] is 778 nM; in data set [2], 116 nM; in data set [3], 2460 nM; in data set [4], 79 nM; at D(2) dopamine receptor it was greater than 10000 nM. Moreover, the Ratio Ki in the data set filed under Rattus norvegicus was 10.

`[11CH3]Oc1ccc(CN2CCN(Cc3cc4ccccc4o3)CC2)cc1`: the Drug uptake result in data set [5] is reported as “Active”; in [6], “Not Active”; in data set [7], “Active”; in data set [8], “Not Active”; in data set [9], “Not Active”; in [10] it was “Not Active”. Also, the Drug uptake entry in [11] is given as “Active”.

Take `COc1cccc(CN2CCN(Cc3cc4ccccc4o3)CC2)c1`: the Ki in data set [1] was found to be 79.5 nM; in data set [2] it was 28 nM; in [3], 373 nM; in [4], 16.3 nM; at D(2) dopamine receptor, 5730 nM. In addition, the Ratio Ki in the data set filed under Rattus norvegicus stood at 4.9.

For the compound `FCCOc1cccc(CN2CCN(Cc3cc4ccccc4o3)CC2)c1`, the Ki in [1] was 292 nM; in data set [2], 244 nM; in [3], 469 nM; in data set [4], 49.7 nM; at D(2) dopamine receptor, 2280 nM. The Ratio Ki in the data set listed under Rattus norvegicus came out at 5.9.

For the compound `FCCOc1ccccc1CN1CCN(Cc2cc3ccccc3o2)CC1`, the inhibitory constant (Ki) was 535 nM in [1]; 57 nM in data set [2]; 3250 nM in data set [3]; 488 nM in data set [4]; greater than 10000 nM at D(2) dopamine receptor. The Ratio Ki in the data set listed under Rattus norvegicus stood at 1.1.

Regarding `COc1ccccc1CN1CCN(Cc2cc3ccccc3o2)CC1`, the Ki in data set [1] was 89 nM; in [2], 9.7 nM; in data set [3] it was 806 nM; in [4], 198 nM; at D(2) dopamine receptor, 5120 nM. Further, the Ratio Ki in the data set filed under Rattus norvegicus amounted to 0.45.

Take `CCOc1cccc(CN2CCN(Cc3cc4ccccc4o3)CC2)c1`: the Ki worked out at 238 nM in data set [1]; 302 nM in data set [2]; 1720 nM in data set [3]; 80 nM in data set [4]; 4540 nM at D(2) dopamine receptor. The Ratio Ki in the data set filed under Rattus norvegicus was found to be 3.

For `CCOc1ccc(CN2CCN(Cc3cc4ccccc4o3)CC2)cc1`, the Ki was 393 nM in data set [1]; 262 nM in [2]; 3340 nM in data set [3]; 10.6 nM in data set [4]; 4870 nM at D(2) dopamine receptor. Moreover, the Ratio Ki in the data set filed under Rattus norvegicus was determined as 37.

In general, logD refers to the decadic logarithm of the distribution of all forms, ionised or not, between an organic phase and buffer at a given pH. Regarding `COc1ccc(CN2CCN(Cc3cc4ccccc4o3)CC2)cc1`, the inhibition constant (Ki) in data set [1] amounted to 103 nM; in data set [2], 15 nM; in data set [3], 2190 nM; in data set [4], 2.7 nM; on D(2) dopamine receptor, 2700 nM. This compound also registered a pH-dependent lipophilicity (logD) in data set [12] of 3.63. Besides, in the data set listed under Rattus norvegicus, the Ratio Ki is 38.

Take `CCOc1ccccc1CN1CCN(Cc2cc3ccccc3o2)CC1`: the Ki came out at 295 nM in [1]; 72 nM in [2]; 468 nM in data set [3]; 37.1 nM in [4]; 6000 nM at D(2) dopamine receptor. In addition, the Ratio Ki in the data set listed under Rattus norvegicus was determined as 8.

Take `FCCCOc1ccccc1CN1CCN(Cc2cc3ccccc3o2)CC1`: the Ki in data set [1] was 542 nM; in data set [2], 184 nM; in [3], 3380 nM; in data set [4] it was 9.1 nM; on D(2) dopamine receptor, greater than 10000 nM. In the data set listed under Rattus norvegicus, the Ratio Ki was 60.
